The text below walks through data of ChEMBL document CHEMBL4732039, “Introduction of a cyano group at the 2-position of an (R,S)-3-hydroxy-2-(phosphonomethoxy)propyl (HPMP) derivative of thymine elicits selective anti-HBV activity” (RSC Med Chem, 2021).

Data set [1] relates to Human betaherpesvirus 5. The data set is described as follows: Antiviral activity against HCMV AD169 infected in human embryonic lung cells. Format: functional, cell-based. The following applies: Human betaherpesvirus 5, AD169, Lung.
A short description of data set [2]: Selectivity index, ratio of CC50 of human HepG2.2.2.15 cells to EC50 of antiviral activity against HBV infected in human HepG2.2.2.15 cells. The format is toxicity, cell-based. The note with it: read-out: Ratio CC50/EC50.
Data set [3] relates to Human betaherpesvirus 5. The data set can be described thus: Antiviral activity against HCMV AD169 infected in human HFF cells assessed as reduction in virus-induced cytopathic effect incubated for 14 days by cell-titer glo assay. The following applies: Human betaherpesvirus 5, AD169, HFF, 336 h; for EC90: time 14 day. The format is functional, cell-based.
In another data set the test system is Human alphaherpesvirus 3. The data set can be described thus: Antiviral activity against VZV infected in human HFF cells assessed as reduction in virus-induced cytopathic effect incubated for 14 days by cell-titer glo assay. Format: functional, organism-based. The note with it: Human alphaherpesvirus 3, HFF, 336 h; for EC90: time 14 day. In general terms: Cytopathic effects are the visible damage that an infection or toxin causes in cultured cells.

A short description of data set [4]: Selectivity index, ratio of CC50 for human HFF cells to EC50 for antiviral activity against HCMV AD169.
Another data set concerns Hepatitis B virus. The data set can be described thus: Antiviral activity against HBV infected in human HepG2.2.2.15 cells assessed as inhibition of viral replication preincubated for 3 days followed by media replenishment with fresh drug and further incubated for 3 days by qPCR analysis. Format: functional, organism-based. The note with it: for EC50: HepG2 2.2.15; for EC90: HepG2 2.2.15, 144 h, time 6 day. An outline of the steps: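 HepG2 2.2.15 human hepatoblastoma cells, carrying two copies of wild-type HBV (strain ayw) genome and constitutively producing virus. Extracellular HBV DNA copy number from released virions quantified by real-time TaqMan qPCR. […] Lamivudine (3TC) was the positive control.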
Background: In qPCR the cycle at which signal appears reflects the starting amount.

Data set [5] in a line: Selectivity index, ratio of CC50 of human HFF cells to EC50 of antiviral activity against VZV. The format is toxicity. The note with it: read-out: Ratio CC50/EC50.
Data set [6] has as its system Human immunodeficiency virus 1. The data set can be described thus: Antiviral activity against HIV-1 3B infected in human MT4 cells assessed as reduction in virus-induced cytopathic effect measured after 5 days by MTT assay. Format: functional, organism-based. The gist of the method: (§1)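 MT-4 cells infected with wild-type HIV-1 IIIB or HIV-2 ROD. Protection read out by MTT assay. Cytotoxicity was assessed in parallel in uninfected MT-4 cells.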

Data set [7] can be described thus: Cytotoxicity against human HFF cells assessed as reduction in cell viability incubated for 14 days by cell titer glo assay. Format: cell-based. The note with it: time 14 day. On the technique in general: Cellular ATP, detected with luciferase, serves as a proxy for viable cell number.
Data set [8] deals with Human immunodeficiency virus 2. The data set is described as follows: Antiviral activity against HIV-2 ROD infected in human MT4 cells assessed as reduction in virus-induced cytopathic effect measured after 5 days by MTT assay. The format is functional, organism-based. The gist of the method:
as §1

A short description of data set [9]: Cytotoxicity against human HepG2.2.2.15 cells assessed as reduction in cell viability incubated for 6 days by cell titer glo assay. The format is cell-based. The note with it: time 6 day.

Each structure is given as a SMILES string.

For orientation: EC50 means the concentration at which the effect is half-maximal. Usually EC90 stands for the concentration needed for an effect of 90%. By CC50 is commonly meant the concentration that lowers cell viability or growth by half.

Molecule `Nc1ncnc2c1ncn2C[C@@H](CO)OCP(=O)(O)O` returned an EC50 in the data set with Human betaherpesvirus 5 [1] of 1 µM.
Turning to `CCN(CC)CC.N#CC(CO)(Cn1ccc(N)nc1=O)OCP(=O)(O)O` (stereo not drawn), the selectivity ratio in data set [2] and in data set [5] was 1 in each case. Besides, the EC50 was over 150 µM in the data set with Human betaherpesvirus 5 [3]; over 150 µM with Human alphaherpesvirus 3; over 100 µM in the data set on Hepatitis B virus; “Not Active” in data set [6] (mt4); “Not Active” in data set [8] (mt4). Further, the EC90 with Human betaherpesvirus 5 [3] is over 150 µM; in the data set with Human alphaherpesvirus 3, over 150 µM; in the data set with Hepatitis B virus, over 100 µM. Besides, in data set [4], the “Ratio CC50/EC50” value is reported as 1. The CC50 at 336 h in data set [7] was over 150 µM. Besides, the CC50 at 144 h in data set [9] is over 100 µM.
Consider `CCN(CC)CC.N#CC(CO)(Cn1cnc2c(N)ncnc21)OCP(=O)(O)O` (stereo not drawn), for which the EC50 in the data set with Human betaherpesvirus 5 [3] is 1.1 µM; with Human alphaherpesvirus 3 it was 106 µM; in the data set with Hepatitis B virus, 3.6 µM; in [6] (mt4), “Not Active”; in data set [8] (mt4), “Not Active”. Further, the values for the EC90 in the data set with Human betaherpesvirus 5 [3], in the data set on Human alphaherpesvirus 3 and in the data set on Hepatitis B virus were over 150 µM, over 150 µM and 9.9 µM, respectively. Further, the “Ratio CC50/EC50” value in data set [4] is on record as over 137. Moreover, in data set [5], the selectivity ratio turned out to be 1. Moreover, the CC50 at 336 h in [7] is over 150 µM. For the same molecule, the CC50 at 144 h in data set [9] was over 100 µM.
Consider `CCN(CC)CC.N#CC(CO)(Cn1cnc2c(=O)[nH]c(N)nc21)OCP(=O)(O)O` (stereo not drawn), for which the selectivity ratio in [2] was 1; in [5], 47. Also, the EC50 with Human betaherpesvirus 5 [3] is 2 µM; with Human alphaherpesvirus 3, 2.08 µM; with Hepatitis B virus it was over 100 µM; in data set [6] (Human immunodeficiency virus 1, 3B, MT4, 120 h, read-out: EC50) it was 51 µM; in data set [8] (Human immunodeficiency virus 2, ROD, MT4, 120 h, read-out: EC50), 33.7 µM. The EC90 was over 30 µM in the data set on Human betaherpesvirus 5 [3], over 30 µM in the data set on Human alphaherpesvirus 3 and over 100 µM with Hepatitis B virus. The “Ratio CC50/EC50” value in [4] is 50. For the same molecule, the CC50 at 336 h in data set [7] came to 102 µM. Besides, the CC50 at 144 h in data set [9] was over 100 µM.
Consider `CCN(CC)CC.Cc1cn(CC(C#N)(CO)OCP(=O)(O)O)c(=O)[nH]c1=O` (stereo not drawn), for which the figures for the selectivity ratio in data set [2] and in data set [5] were over 302000 and 1, respectively. Besides, the concentration giving a half-maximal response (EC50) in the data set on Human betaherpesvirus 5 [3] is over 150 µM; with Human alphaherpesvirus 3, over 150 µM; with Hepatitis B virus, 0.33 µM; in data set [6] (mt4) it was “Not Active”; in [8] (mt4), “Not Active”. The EC90 in the data set on Human betaherpesvirus 5 [3] was over 150 µM; in the data set on Human alphaherpesvirus 3 it was over 150 µM; with Hepatitis B virus, 0.79 µM. The “Ratio CC50/EC50” value in data set [4] was found to be 1. Further, in [7], the CC50 at 336 h was over 150 µM. In [9], the CC50 at 144 h is over 100 µM.
In the case of `CCN(CC)CC.N#CC(CO)(Cn1ccc(=O)[nH]c1=O)OCP(=O)(O)O` (stereo not drawn), the selectivity ratio in data set [2] and in data set [5] was 1 each time. Besides, the EC50 was over 150 µM in the data set with Human betaherpesvirus 5 [3]; over 150 µM in the data set with Human alphaherpesvirus 3; over 100 µM in the data set with Hepatitis B virus; “Not Active” in [6] (mt4); “Not Active” in [8] (mt4). The values for the EC90 in the data set on Human betaherpesvirus 5 [3], in the data set on Human alphaherpesvirus 3 and in the data set with Hepatitis B virus were over 150 µM, over 150 µM and over 100 µM, respectively. The “Ratio CC50/EC50” value in data set [4] came out at 1. In addition, the CC50 at 336 h in data set [7] was over 150 µM. Moreover, in data set [9], the CC50 at 144 h is over 100 µM.
Consider `Nc1nc2c(ncn2COC(CO)CO)c(=O)[nH]1` [GANCICLOVIR], for which, in the data set with Human betaherpesvirus 5 [3], the EC50 stood at 0.9 µM and the EC90 amounted to 74.2 µM. The CC50 at 336 h in data set [7] is over 150 µM.
